Experimental data from ChEMBL document CHEMBL3526139, “Clinical pharmacokinetics, metabolism, and drug-drug interaction of carfilzomib” (Drug Metab Dispos, 2013).

How the values were obtained:
[1] = Drug excretion in urine of human patient with relapsed and refractory hematological malignancies treated intravenously with carfilzomib on days 1, 2, 8, 9, 15 and 16 of 28-day cycle over 2 to 10 mins by LC-MS/MS analysis; format: ADME; conditions: in vivo, iv
Plasma = test: Drug level in plasma of human patient with relapsed and refractory hematological malignancies treated intravenously with carfilzomib on days 1, 2, 8, 9, 15 and 16 of 28-day cycle over 2 to 10 mins by LC-MS/MS analysis; format: ADME; conditions: iv
Homo sapiens = test: Ratio of compound AUC (infinity) to carfilzomib AUC (infinity) in human multiple myeloma patient with normal renal function treated with carfilzomib at 15 mg/m'2, iv on days 1, 2, 8, 9, 15 and 16 of 28-day cycle over 2 to 10 mins by LC-MS/MS analysis; format: ADME, organism-based; conditions: in vivo
Cytochrome P450 3A = Cytochrome P450 3A (Homo sapiens, UniProt P08684+P20815+Q9HB55+P24462); test: Inhibition of CYP3A in human liver microsomes treated with […] up to 30 uM by LC-MS/MS analysis; format: ADME
How it was run: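 Metabolites were tested for CYP3A inhibition in HLM at 0.04–30 µM, with or without a 30-min preincubation. Midazolam or testosterone substrate was used with a 5-min reaction and LC-MS/MS read-out.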

CYP3A [2] = target: T1, CYP3A (Homo sapiens, UniProt P08684+P20815+P24462+Q9HB55); test: Inhibition of CYP3A in human liver microsomes treated with carfilzomib by LC-MS/MS analysis; format: ADME
CYP3A [3] = target: T1, CYP3A; test: Time-dependent inhibition of CYP3A in human liver microsomes preincubated for 30 mins with carfilzomib by LC-MS/MS analysis; format: ADME; conditions: liver microsomes
How it was run: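 Pooled HLM (16 donors) given carfilzomib 0.01–10 µM in duplicate at 37°C with a 30-min preincubation before probe substrate was added. Substrate was set near Km (testosterone Km 100 µM; midazolam Km 3.8 µM). Protein was 0.1 mg/mL, or 0.05 mg/mL with midazolam. Metabolite formation was read by LC-MS/MS after 5 min and expressed relative to 0.5% acetonitrile controls to give IC50.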

[4] = Tmax in solid tumor patient at 2 mg, po administered as single dose followed by co-treatment with 27 mg/m2, iv carfilzomib over 2 to 10 mins on days 1, 2, 8, 9, 15 and 16 of single 28-day cycle measured on day 16; format: ADME, organism-based; conditions: human, in vivo
How it was run: (§1)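 Oral midazolam 2 mg single dose on Day -7, then 2 mg given immediately after IV carfilzomib (27 mg/m2, 2–10 min infusion) on Days 1 and 16. Plasma sampled pre-dose and 5, 10, 30 min, 1–24 h post-midazolam. Midazolam measured by liquid-liquid extraction (methyl tert-butyl ether) and LC-MS/MS, range 0.100–100 ng/mL, d4-midazolam internal standard. Tmax derived noncompartmentally.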

[5] = AUC(last) in solid tumor patient at 2 mg, po administered as single dose measured on day 7; conditions: human, plasma
[6] = AUC(infinity) in solid tumor patient at 2 mg, po administered as single dose measured on day 7; conditions: human, plasma
[7] = Tmax in solid tumor patient at 2 mg, po administered as single dose followed by co-treatment with 27 mg/m2, iv carfilzomib over 2 to 10 mins on days 1, 2, 8, 9, 15 and 16 of single 28-day cycle measured on day 1; format: ADME, organism-based; conditions: human, in vivo; how it was run: as §1
[8] = Half life in solid tumor patient at 2 mg, po administered as single dose followed by co-treatment with 27 mg/m2, iv carfilzomib over 2 to 10 mins on days 1, 2, 8, 9, 15 and 16 of single 28-day cycle measured on day 1; conditions: human, in vivo
clinical [9] = conditions: human, plasma, po
clinical [10] = conditions: human, plasma, po; remark: listed apart in the source
clinical [11] = conditions: human, in vivo, po
clinical [12] = conditions: human, plasma, po, 2 mg
clinical [13] = conditions: human, in vivo, po; remark: listed apart in the source
clinical [14] = conditions: human, plasma, po; remark: listed apart in the source
clinical [15] = conditions: human, plasma, po; remark: listed apart in the source
clinical [16] = conditions: human, plasma, po; remark: listed apart in the source
clinical [17] = conditions: human, in vivo, po; remark: listed apart in the source
clinical [18] = conditions: human, plasma, po; remark: listed apart in the source

SMILES: O=C(CN1CCOCC1)NC(CCc1ccccc1)C(=O)O (stereo not drawn)
- Drug excretion [1]: metabolite_detected
- Drug metabolism (Plasma): metabolite_detected
- Ratio (Homo sapiens): 1.2
- inhibition (INH) (Cytochrome P450 3A): Not Active

SMILES: CC(C)CC(NC(=O)C(CCc1ccccc1)NC(=O)CN1CCOCC1)C(=O)O (stereo not drawn)
- Drug excretion [1]: metabolite_detected
- Drug metabolism (Plasma): metabolite_detected
- Ratio (Homo sapiens): 0.11
- inhibition (INH) (Cytochrome P450 3A): Not Active

SMILES: CC(C)CC(NC(=O)C(CCc1ccccc1)NC(=O)CN1CCOCC1)C(=O)NC(Cc1ccccc1)C(=O)NC(CC(C)C)C(=O)C(C)(O)CO (stereo not drawn)
- Drug excretion [1]: metabolite_detected
- Drug metabolism (Plasma): metabolite_detected
- Ratio (Homo sapiens): 0.28
- IC50 (CYP3A [2]): > 30000 nM
- IC50 at 30 min (CYP3A [3]): 1800 nM

SMILES: Cc1ncc2n1-c1ccc(Cl)cc1C(c1ccccc1F)=NC2 [MIDAZOLAM]
- Tmax [4]: 0.8 h
- AUC(0-t) [5]: 49.8 ng·h/mL
- AUC(0-inf) [6]: 54.3 ng·h/mL
- Tmax [7]: 0.7 h
- half-life [8]: 6.3 h
- AUC(0-t) (clinical [9]): 48.4 ng·h/mL
- AUC(0-inf) (clinical [10]): 59.9 ng·h/mL
- half-life (clinical [11]): 5.5 h
- AUC(0-t) at 12 h (clinical [12]): 42.5 ng·h/mL
- Cmax (clinical [13]): 15.7 ng/mL
- AUC(0-t) (clinical [14]): 47.3 ng·h/mL
- AUC(0-t) (clinical [15]): 40.3 ng·h/mL
- AUC(0-inf) (clinical [16]): 51.5 ng·h/mL
- Cmax (clinical [17]): 16 ng/mL
- AUC(0-t) (clinical [18]): 48.4 ng·h/mL
